Converted amounts (≈) assume the structure as drawn.
What was measured:
Type in all cases: functional
[1] = tested on: Staphylococcus aureus; test: Antimicrobial activity against methicillin-resistant Staphylococcus aureus NRS100 by micro-dilution method
Method in brief: (§1)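 Broth microdilution MIC in cation-adjusted Mueller-Hinton II medium supplemented with 1% Tween-80 (CAMHB-T), needed to disperse the farnesol-type compounds. Compounds tested from 2 to 2048 μg/mL.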

[2] = tested on: Staphylococcus aureus; test: Antimicrobial activity against methicillin-resistant Staphylococcus aureus NRS123 by micro-dilution method; method in brief: as §1
[3] = tested on: Staphylococcus aureus; test: Antimicrobial activity against methicillin-resistant Staphylococcus aureus NRS70 by micro-dilution method; method in brief: as §1
[4] = tested on: Staphylococcus aureus; test: Antimicrobial activity against methicillin-susceptible Staphylococcus aureus ATCC 29213 by micro-dilution method; method in brief: as §1
[5] = tested on: Staphylococcus aureus; test: Potentiation of ampicillin-induced antimicrobial activity against methicillin-susceptible Staphylococcus aureus ATCC 29213 at 256 ug/ml (reference value: ampicillin alone MIC = 0.5 ug/ml)
[6] = tested on: Staphylococcus aureus; test: Potentiation of ampicillin-induced antimicrobial activity against methicillin-susceptible Staphylococcus aureus ATCC 29213 at 256 ug/ml relative to ampicillin alone
[7] = tested on: Staphylococcus aureus; test: Potentiation of ampicillin-induced antimicrobial activity against methicillin-resistant Staphylococcus aureus NRS123 at 256 ug/ml (reference value: ampicillin alone MIC = 12 ug/ml)
[8] = tested on: Staphylococcus aureus; test: Potentiation of ampicillin-induced antimicrobial activity against methicillin-resistant Staphylococcus aureus NRS123 at 256 ug/ml relative to ampicillin alone
[9] = tested on: Staphylococcus aureus; test: Potentiation of ampicillin-induced antimicrobial activity against methicillin-resistant Staphylococcus aureus NRS100 at 128 ug/ml (reference value: ampicillin alone MIC = 16 ug/ml)
[10] = tested on: Staphylococcus aureus; test: Potentiation of ampicillin-induced antimicrobial activity against methicillin-resistant Staphylococcus aureus NRS100 at 128 ug/ml relative to ampicillin alone
[11] = tested on: Staphylococcus aureus; test: Potentiation of ampicillin-induced antimicrobial activity against methicillin-resistant Staphylococcus aureus NRS70 at 128 ug/ml (reference value: ampicillin alone MIC = 16 ug/ml)
[12] = tested on: Staphylococcus aureus; test: Potentiation of ampicillin-induced antimicrobial activity against methicillin-resistant Staphylococcus aureus NRS70 at 128 ug/ml relative to ampicillin alone
[13] = tested on: Staphylococcus aureus; test: Potentiation of oxacillin-induced antimicrobial activity against methicillin-susceptible Staphylococcus aureus ATCC 29213 at 256 ug/ml (reference value: oxacillin alone MIC = 0.4 ug/ml)
[14] = tested on: Staphylococcus aureus; test: Potentiation of oxacillin-induced antimicrobial activity against methicillin-susceptible Staphylococcus aureus ATCC 29213 at 256 ug/ml relative to oxacillin alone
[15] = tested on: Staphylococcus aureus; test: Potentiation of oxacillin-induced antimicrobial activity against methicillin-resistant Staphylococcus aureus NRS123 at 256 ug/ml (reference value: oxacillin alone MIC = 24 ug/ml)
[16] = tested on: Staphylococcus aureus; test: Potentiation of oxacillin-induced antimicrobial activity against methicillin-resistant Staphylococcus aureus NRS123 at 256 ug/ml relative to oxacillin alone
[17] = tested on: Staphylococcus aureus; test: Potentiation of oxacillin-induced antimicrobial activity against methicillin-resistant Staphylococcus aureus NRS100 at 128 ug/ml (reference value: oxacillin alone MIC = >256 ug/ml)
[18] = tested on: Staphylococcus aureus; test: Potentiation of oxacillin-induced antimicrobial activity against methicillin-resistant Staphylococcus aureus NRS70 at 128 ug/ml (reference value: oxacillin alone MIC = 32 ug/ml)
[19] = tested on: Staphylococcus aureus; test: Potentiation of oxacillin-induced antimicrobial activity against methicillin-resistant Staphylococcus aureus NRS70 at 128 ug/ml relative to oxacillin alone
[20] = tested on: Staphylococcus aureus; test: Potentiation of oxacillin-induced antimicrobial activity against methicillin-resistant Staphylococcus aureus NRS70 at 128 ug/ml by checkerboard assay
Method in brief: (§2)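 Checkerboard combination of oxacillin with the farnesol-type compound. Synergy scored by the fractional inhibitory concentration index (FICI).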

[21] = tested on: Staphylococcus aureus; test: Potentiation of oxacillin-induced antimicrobial activity against methicillin-resistant Staphylococcus aureus NRS100 at 128 ug/ml by checkerboard assay; method in brief: as §2
[22] = tested on: Staphylococcus aureus; test: Potentiation of ampicillin-induced antimicrobial activity against methicillin-resistant Staphylococcus aureus NRS100 relative to untreated ampicillin alone
[23] = tested on: Staphylococcus aureus; test: Potentiation of oxacillin-induced antimicrobial activity against methicillin-resistant Staphylococcus aureus NRS100 relative to untreated oxacillin alone
[24] = tested on: Staphylococcus aureus; test: Potentiation of ampicillin-induced antimicrobial activity against methicillin-resistant Staphylococcus aureus NRS70 relative to untreated ampicillin alone
[25] = tested on: Staphylococcus aureus; test: Potentiation of oxacillin-induced antimicrobial activity against methicillin-resistant Staphylococcus aureus NRS70 relative to untreated oxacillin alone
[26] = tested on: Staphylococcus aureus; test: Potentiation of ampicillin-induced antimicrobial activity against methicillin-susceptible Staphylococcus aureus ATCC 29213 at 1000 ug/ml (reference value: ampicillin alone MIC = 0.5 ug/ml)
[27] = tested on: Staphylococcus aureus; test: Potentiation of ampicillin-induced antimicrobial activity against methicillin-susceptible Staphylococcus aureus ATCC 29213 at 1000 ug/ml relative to ampicillin alone
[28] = tested on: Staphylococcus aureus; test: Potentiation of ampicillin-induced antimicrobial activity against methicillin-resistant Staphylococcus aureus NRS100 at 1000 ug/ml (reference value: ampicillin alone MIC = 16 ug/ml)
[29] = tested on: Staphylococcus aureus; test: Potentiation of ampicillin-induced antimicrobial activity against methicillin-resistant Staphylococcus aureus NRS100 at 1000 ug/ml relative to ampicillin alone
[30] = tested on: Staphylococcus aureus; test: Potentiation of ampicillin-induced antimicrobial activity against methicillin-resistant Staphylococcus aureus NRS70 at 1000 ug/ml (reference value: ampicillin alone MIC = 16 ug/ml)
[31] = tested on: Staphylococcus aureus; test: Potentiation of ampicillin-induced antimicrobial activity against methicillin-resistant Staphylococcus aureus NRS70 at 1000 ug/ml relative to ampicillin alone
[32] = tested on: Staphylococcus aureus; test: Potentiation of ampicillin-induced antimicrobial activity against methicillin-resistant Staphylococcus aureus NRS123 at 1000 ug/ml (reference value: ampicillin alone MIC = 12 ug/ml)
[33] = tested on: Staphylococcus aureus; test: Potentiation of ampicillin-induced antimicrobial activity against methicillin-resistant Staphylococcus aureus NRS123 at 1000 ug/ml relative to ampicillin alone
[34] = tested on: Staphylococcus aureus; test: Potentiation of oxacillin-induced antimicrobial activity against methicillin-susceptible Staphylococcus aureus ATCC 29213 at 1000 ug/ml (reference value: oxacillin alone MIC = 0.4 ug/ml)
[35] = tested on: Staphylococcus aureus; test: Potentiation of oxacillin-induced antimicrobial activity against methicillin-susceptible Staphylococcus aureus ATCC 29213 at 1000 ug/ml relative to oxacillin alone
[36] = tested on: Staphylococcus aureus; test: Potentiation of oxacillin-induced antimicrobial activity against methicillin-resistant Staphylococcus aureus NRS100 at 1000 ug/ml (reference value: oxacillin alone MIC = >256 ug/ml)
[37] = tested on: Staphylococcus aureus; test: Potentiation of oxacillin-induced antimicrobial activity against methicillin-resistant Staphylococcus aureus NRS100 at 1000 ug/ml relative to oxacillin alone
[38] = tested on: Staphylococcus aureus; test: Potentiation of oxacillin-induced antimicrobial activity against methicillin-resistant Staphylococcus aureus NRS70 at 1000 ug/ml (reference value: oxacillin alone MIC = 32 ug/ml)
[39] = tested on: Staphylococcus aureus; test: Potentiation of oxacillin-induced antimicrobial activity against methicillin-resistant Staphylococcus aureus NRS70 at 1000 ug/ml relative to oxacillin alone
[40] = tested on: Staphylococcus aureus; test: Potentiation of oxacillin-induced antimicrobial activity against methicillin-resistant Staphylococcus aureus NRS123 at 1000 ug/ml (reference value: oxacillin alone MIC = 24 ug/ml)
[41] = tested on: Staphylococcus aureus; test: Potentiation of oxacillin-induced antimicrobial activity against methicillin-resistant Staphylococcus aureus NRS123 at 1000 ug/ml relative to oxacillin alone
[42] = tested on: Staphylococcus aureus; test: Potentiation of oxacillin-induced antimicrobial activity against methicillin-resistant Staphylococcus aureus NRS70 at 1000 ug/ml by checkerboard assay; method in brief: as §2
[43] = tested on: Staphylococcus aureus; test: Potentiation of oxacillin-induced antimicrobial activity against methicillin-resistant Staphylococcus aureus NRS100 at 1000 ug/ml by checkerboard assay; method in brief: as §2

CC(C)=CCC/C(C)=C/CC/C(C)=C/CN
MIC [1]: 256 µg/mL (≈ 1.16 mM) | MIC [2]: 512 µg/mL (≈ 2.31 mM) | MIC [3]: 256 µg/mL (≈ 1.16 mM) | MIC [4]: 512 µg/mL (≈ 2.31 mM) | MIC [5]: 0.2 µg/mL | fold change (FC) [6]: 2.5 | MIC [7]: 1 µg/mL | fold change (FC) [8]: 12 | MIC [9]: 8 µg/mL | fold change (FC) [10]: 2 | MIC [11]: 16 µg/mL | fold change (FC) [12]: 1 | MIC [13]: 0.5 µg/mL | fold change (FC) [14]: 0.8 | MIC [15]: 0.75 µg/mL | fold change (FC) [16]: 32 | MIC [17]: > 256 µg/mL | MIC [18]: 32 µg/mL | fold change (FC) [19]: 1 | fractional inhibitory concentration index (FICI) [20]: 0.53 - 1.13 | fractional inhibitory concentration index (FICI) [21]: 0.53 - 1.13

CC(C)=CCC/C(C)=C/CC/C(C)=C/CO [FARNESOL]
MIC [1]: 2050 µg/mL (≈ 9.21 mM) | MIC [2]: 2050 µg/mL (≈ 9.21 mM) | MIC [3]: 2050 µg/mL (≈ 9.21 mM) | MIC [4]: 2050 µg/mL (≈ 9.21 mM) | fold change (FC) [22]: 24 | fold change (FC) [23]: >64 | fold change (FC) [24]: 256 | fold change (FC) [25]: 96 | MIC [26]: 0.5 µg/mL | fold change (FC) [27]: 1 | MIC [28]: 4 µg/mL | fold change (FC) [29]: 4 | MIC [30]: 4 µg/mL | fold change (FC) [31]: 4 | MIC [32]: 3 µg/mL | fold change (FC) [33]: 4 | MIC [34]: 0.5 µg/mL | fold change (FC) [35]: 0.8 | MIC [36]: 8 µg/mL | fold change (FC) [37]: >32 | MIC [38]: 12 µg/mL | fold change (FC) [39]: 2.7 | MIC [40]: 2 µg/mL | fold change (FC) [41]: 12 | fractional inhibitory concentration index (FICI) [42]: 0.53 - 1.13 | fractional inhibitory concentration index (FICI) [43]: 0.53 - 1.13
